assay: Toxicity liver stage against HepG2, at 10uM; format: cell-based; parameters: test concentration 10 uM, cell line HepG2-A16-CD81EGFP; conditions: human, HepG2-A16-CD81EGFP cells; read-out: INHIBITION
Procedure, shortened: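 Uninfected HepG2-A16-CD81EGFP cells, 3 × 10^3 per well, 1536-well, plated on prespotted compound at 10 μM final, parasite-free screening media added to match infected plates; puromycin 10 μM positive, DMSO 0.5% negative; run in parallel with 48 h PbLuc assay at 37 °C, 5% CO2; viability by CellTiter-Glo luminescence, normalized to controls.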

Structure (SMILES) | cytotoxicity at 10 µM
CC(NS(C)(=O)=O)C(=O)N(C)Cc1csc(-c2cccs2)n1 (stereo not drawn) | -0.525%
O=C1CC(Cc2ccc(NC(=O)c3cccc(F)c3)cc2)C(=O)N1 (stereo not drawn) | -1.39%
O=S(=O)(c1c(Cl)nc2sccn12)N1CCCC2(CCNC2)C1 (stereo not drawn) | 8.64%
O=c1[nH]ncc(NCCOc2ccc3c(c2)CCC3)c1Cl | 34.5%
Cc1occc1CNC(=O)Nc1ccc2nc(N3CCOCC3)oc2c1 | 9.5%
Cc1cnc(N2CCC3(CCN(CC4CCCC4)C3=O)CC2)nc1 | -6.54%
Cc1noc(Cl)c1CC(=O)N1CCCC1Cn1cccn1 (stereo not drawn) | -9.76%
Cc1nnsc1C(=O)N1CCN(C(=O)C2CCC2)[C@@H]2CS(=O)(=O)C[C@@H]21 | -2%
CC(NCCCN1CCCN(C)CC1)C(C)(C)C (stereo not drawn) | 29.9%
COCC(=O)Nc1cc(Br)cnc1OCC(F)(F)F | -5.6%
Cc1n[nH]c(CCC(=O)N2CCOC(Cc3ccc(F)cc3)C2)c1C (stereo not drawn) | -40.4%
CN(Cc1ccoc1)C(=O)Cn1ncc(N(C)C)cc1=O | 7.68%
O=C1[C@H]2CN(C(=O)[C@H]3CCCO3)C[C@H]2CN1CC1CC1 | -6.66%
Cn1ccc(C(=O)N2CCCC(Cc3cccc4ncccc34)C2)n1 (stereo not drawn) | 22.1%
c1ccc(O[C@@H]2CC[C@H]3[C@H]2OCCN3CC2CCOCC2)nc1 | -1.02%
CCC(C)(C)NC(=O)Cn1nc(C)nc1-c1cccc(C)c1 | -8.44%
CC(C)C1SCC(=O)Nc2c1c(O)nn2C1CCCCC1 (stereo not drawn) | 2.42%
CC(CN1CCC2(CC1)N=C(c1cccnc1)NC2=O)c1ccccc1 (stereo not drawn) | 4.5%
O=C(c1cc(Cl)cc2cccnc12)N1CCN(CCO)CC1 | -2.07%
CCc1cnc(N2CC[C@H]3[C@@H]2CCC(=O)N3c2cccnc2)nc1 | 10.4%
Cc1ccc(CN2CCN(C3CSCCSC3)CC2CCO)o1 (stereo not drawn) | -8.51%

Structure (SMILES) | cytotoxicity at 10 µM
COCCN(C)CCN1CC2(CCN(C3CCCCC3)CC2)OC1=O | 3.73%
CCN(CC)CC(=O)N1CCN(CCc2ccncc2)CC1 | -44.7%
CSCC(=O)N1CCOC(c2nc(C(C)(C)C)n[nH]2)C1 (stereo not drawn) | -9.58%
CCCN1C[C@H](NC(=O)c2ccccc2F)[C@@H](c2ccc(OC)cc2)C1 | -41.8%
N#Cc1cc(S(N)(=O)=O)ccc1N1CCc2c(Cl)cccc2C1 | 14.7%
CCN1CC2(CCC1=O)CCN(Cc1nncn1C(C)C)CC2 | 8.39%
c1cc(-c2ccc3c(c2)CCC32CCNCC2)ccn1 | 8.86%
Cc1nc(CN2CCC(CNC(=O)Nc3ccccc3)CC2)oc1C | 3.54%
Cc1cc(C)cc(OCn2ccc(C(=O)O)n2)c1 | 6.06%
CC(=O)NCCc1cn(-c2cc(F)ccc2C)cn1 | -1.47%
CC(=O)c1ccc(-c2cnn(CC(=O)Nc3ccnn3C)c2)nc1 | 1.99%
O=C(N1CCCC(n2cncn2)C1)C1(c2ccc(Cl)cc2)CCC1 (stereo not drawn) | -2.11%
CCN(CC)c1ncc(Cl)c(C(=O)NC2CC2)n1 | -33.5%
CCN(C(=O)CS(=O)(=O)c1cc(OC)c(OC)cc1C)C1CC1 | -3.91%
CCN(CC)C(=O)Cn1ccc2cc(NC(=O)C3CC3)ccc21 | -3.87%
CCn1ccnc1CN1CCN(CCc2ccccn2)CC1C (stereo not drawn) | -8.74%
CCC1CCCCN1CCNC(=O)N1CCN(Cc2ccon2)CC1 (stereo not drawn) | -2.01%
CC(C)N1[C@H](Cn2cncn2)C[C@@H]2CNCC[C@@H]21 | 1.9%
CCC(Nc1nc(C)nc2onc(C)c12)c1nc(C)c(C)s1 (stereo not drawn) | 37.2%
Cc1ccc(CN2C[C@H](OCC3CCOCC3)[C@H]3COC[C@H]32)o1 | -4.58%
CC(C)C1CN(C(=O)Nc2cnn(CC(F)F)c2)CCS1 (stereo not drawn) | 12.6%

Structure (SMILES) | cytotoxicity at 10 µM
Cc1cccc(-n2c(C)cc(C(=O)N3CCn4c(C)nnc4C3)c2C)c1 | -4.86%
O=C(O)c1cc(C2=CCCCC2)cc(S(=O)(=O)NCc2ccccn2)c1 | -46.6%
CC1CCc2nc(NS(=O)(=O)c3cnn(C)c3)sc2C1 (stereo not drawn) | -0.842%
N#Cc1c(Cl)nsc1NCCCN1C(=O)COc2ccccc21 | 22.2%
Cn1ncc2c1C(COCC1CC1)CN(CC1CC1)C2 (stereo not drawn) | -78.5%
CC(C)Oc1cccc(C(=O)Nc2nncs2)c1 | -3.49%
CC(=O)N1CCCC(Cc2cnc(-n3ccnc3)cn2)C1 (stereo not drawn) | -21.7%
NC(=O)CN1CCN(c2ccnc3c(F)ccc(F)c23)CC1 | 0.315%
CN1C(=O)CC(c2ccccc2)C12CCN(C(=O)c1ccc[nH]1)CC2 (stereo not drawn) | 7.52%
Cc1nn(C)c2nc(N(C)CCN(C)C3CCCC3)sc12 | 3.55%
CCC(CC)C(=O)N1CCc2nc(N3CCCC3)nc(C)c2CC1 | 1.79%
NC(=O)Cn1ccnc1C1CCCN(CCSc2ccccc2)C1 (stereo not drawn) | -2.65%
Cc1oc(-c2cccc(F)c2F)nc1CN(C)CCC(C)(C)O | -4.47%
CNc1nc2c(s1)C(c1ccccc1Cl)CC(=O)N2 (stereo not drawn) | 2.82%
CCN(CC1CCOC1)C(=O)c1ccccc1S(=O)(=O)CC (stereo not drawn) | -2.15%
CCc1nc(C2CCCN2C(=O)CCCOc2cccc(F)c2)no1 (stereo not drawn) | 11.1%
C/C=C(\C)CN(CCN1CCOCC1)Cc1ccco1 | 11.1%
COCCN1CC2(CCCN(c3ncc(Cl)cc3F)C2)CCC1=O (stereo not drawn) | 21.8%
Cc1cnn(CC2CN(CCCS(=O)(=O)N(C)C)CCO2)c1 (stereo not drawn) | -2.71%
CCOCC(O)CN1CCN(C(=O)c2ccnc(N(C)C)c2)CC1 (stereo not drawn) | -3.47%
CCCS(=O)(=O)NC(C)C(=O)NCc1ccnc(N2CCCC2)c1 (stereo not drawn) | -13.6%

Structure (SMILES) | cytotoxicity at 10 µM
CCC(C)(CC(=O)OC)NC(=O)c1ccc(C(C)=O)cc1 (stereo not drawn) | -4.89%
COCCn1cc(C(=O)N2CCCC2c2ccc(F)cc2)ccc1=O (stereo not drawn) | -0.12%
O=C(CSc1ccccc1F)NS(=O)(=O)c1ccc2c(c1)OCCO2 | -4.36%
CC(C(=O)NCc1ccc(N2CCCCC2)nc1)n1cncn1 (stereo not drawn) | -10.3%
CC(CN(C)C)Nc1nc(O)cc(Cc2ccccc2F)n1 (stereo not drawn) | 13.2%
CC(C)c1nc(C2CCCN2Cc2nnc(C3CCC3)o2)no1 (stereo not drawn) | -15.6%
CC(C1CC1)N(C)C(=O)c1cnc(-c2ccc3c(c2)OCO3)s1 (stereo not drawn) | -7.06%
Cc1cnn(CC(C)NCC(=O)Nc2ccc(Cl)cn2)c1 (stereo not drawn) | 6.05%
Cc1cccc(N2CCC(NC(=O)CCCc3cccs3)CC2)n1 | -12.5%
COc1nn(C)c2c1CCCN(C(=O)c1ccc[nH]1)C2 | -0.966%
Cc1cnn(CCNCc2csc(-c3ccccc3)n2)c1 | -9.48%
O=S(=O)(c1cccs1)N1CCC(c2nc(-c3cccs3)no2)CC1 | 6.14%
CCCNCC1(O)CCCN(Cc2cccc(C)c2)C1=O (stereo not drawn) | -19.7%
Cc1nc2sccn2c1CNc1ccc(C(=O)O)cc1 | 11.7%
CCN1CCOCC2(CCCN(C(=O)c3ccncc3F)C2)C1 (stereo not drawn) | -3.16%
Cc1ccccc1N1CC(c2nnc(N)s2)CC1=O (stereo not drawn) | -0.411%
Cc1nccn1CCCN1CCC(c2nccn2CC2CCC2)CC1 | -20.8%
CCN(CCc1nc2cc(C)ccc2[nH]1)C(=O)COC | -5.89%
O=C(c1ccncc1F)N1CCc2onc(COc3cccnc3)c2C1 | -70.6%
CCOC(=O)c1cc(C(C)(O)CCC=C(C)C)on1 (stereo not drawn) | 2.3%
